ChEMBL document CHEMBL1148550, “4-Phenyl-4-[1H-imidazol-2-yl]-piperidine derivatives, a novel class of selective delta-opioid agonists” (Bioorg Med Chem Lett, 2006)

Legend:
[1] = biological target: Kappa-type opioid receptor (Homo sapiens, UniProt P41145); experiment: Displacement of [3H]U-69593 from cloned human kappa opioid receptor
Outline: (§1)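 Radioligand competition binding at cloned human receptors: [³H]DAMGO for mu, [³H]DPDPE for delta, [³H]U69593 for kappa. Ki is the concentration giving half-maximal inhibition of tracer binding.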

Mu-type opioid receptor = Mu-type opioid receptor (Homo sapiens, UniProt P35372); experiment: Displacement of [3H]DAMGO from cloned human mu opioid receptor; outline: as §1
[2] = biological target: Opioid receptors; delta & kappa (Homo sapiens) (UniProt P41145+P41143); experiment: Selectivity for cloned human kappa opioid receptor over delta opioid receptor; format: protein assay
[3] = biological target: T1, Delta-type opioid receptor (Homo sapiens, UniProt P41143); experiment: Displacement of [3H]DPDPE from cloned human delta opioid receptor; outline: as §1
[4] = biological target: Opioid receptors; mu & delta (Homo sapiens) (UniProt P41143+P35372); experiment: Selectivity for cloned human mu opioid receptor over delta opioid receptor; format: protein assay
[5] = biological target: T1, Delta-type opioid receptor; experiment: Agonist potency assessed by [35S]GTP-gammaS binding assay in C6 Glioma cells expressing cloned human delta opioid receptor; format: functional, cell-based
Outline: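 Membranes expressing human δ-opioid receptors; agonism read as percent stimulation of [³⁵S]GTPγS binding against log molar ligand concentration. pEC₅₀ derived from three-parameter logistic curve fits.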

Opioid receptors; delta & kappa (Homo sapiens), sequence (P41143 whole entry, looked up): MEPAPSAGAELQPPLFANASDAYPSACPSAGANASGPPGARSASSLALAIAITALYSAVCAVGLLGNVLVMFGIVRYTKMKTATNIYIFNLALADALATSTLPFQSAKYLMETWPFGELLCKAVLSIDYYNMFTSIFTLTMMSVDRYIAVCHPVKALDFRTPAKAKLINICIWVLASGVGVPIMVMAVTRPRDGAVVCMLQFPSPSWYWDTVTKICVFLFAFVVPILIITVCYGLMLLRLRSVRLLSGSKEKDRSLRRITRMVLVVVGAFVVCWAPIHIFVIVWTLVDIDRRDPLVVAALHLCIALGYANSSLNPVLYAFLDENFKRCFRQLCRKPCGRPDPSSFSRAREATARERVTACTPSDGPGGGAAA
Opioid receptors; delta & kappa (Homo sapiens), sequence (P41145 whole entry, looked up): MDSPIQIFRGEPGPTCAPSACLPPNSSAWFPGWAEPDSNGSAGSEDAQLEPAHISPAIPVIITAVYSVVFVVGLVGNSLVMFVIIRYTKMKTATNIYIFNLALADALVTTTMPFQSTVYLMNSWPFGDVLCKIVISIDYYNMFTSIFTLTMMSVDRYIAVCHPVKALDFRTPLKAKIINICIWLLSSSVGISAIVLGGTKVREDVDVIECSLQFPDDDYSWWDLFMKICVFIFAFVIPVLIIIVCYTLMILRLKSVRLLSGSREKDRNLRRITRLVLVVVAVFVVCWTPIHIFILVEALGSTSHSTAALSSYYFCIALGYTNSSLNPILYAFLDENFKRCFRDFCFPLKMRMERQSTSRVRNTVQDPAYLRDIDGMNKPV
T1 sequence (P41143 whole entry): as the sequence (P41143 whole entry, looked up) above
Kappa-type opioid receptor, sequence (P41145 whole entry): as the sequence (P41145 whole entry, looked up) above
Mu-type opioid receptor, sequence (P35372 whole entry): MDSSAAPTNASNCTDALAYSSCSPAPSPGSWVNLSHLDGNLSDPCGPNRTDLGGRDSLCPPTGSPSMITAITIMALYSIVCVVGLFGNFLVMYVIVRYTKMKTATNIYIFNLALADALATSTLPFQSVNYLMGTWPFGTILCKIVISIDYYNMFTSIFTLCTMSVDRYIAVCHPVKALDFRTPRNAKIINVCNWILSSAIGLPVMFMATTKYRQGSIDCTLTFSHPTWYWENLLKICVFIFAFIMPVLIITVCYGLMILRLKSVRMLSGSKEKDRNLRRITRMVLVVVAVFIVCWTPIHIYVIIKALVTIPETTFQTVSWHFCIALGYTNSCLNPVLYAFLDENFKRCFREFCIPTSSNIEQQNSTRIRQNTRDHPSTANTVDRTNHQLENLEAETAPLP
Opioid receptors; mu & delta (Homo sapiens), sequence (P35372 whole entry, looked up): as the sequence (P35372 whole entry) above
Opioid receptors; mu & delta (Homo sapiens), sequence (P41143 whole entry, looked up): as the sequence (P41143 whole entry, looked up) above

Row | Ki [1] [nM] | Ki (Mu-type opioid receptor) [nM] | Ratio Ki [2] | Ki [3] [nM] | Ratio Ki [4] | EC50 [5] [nM] | SMILES
1 | 318 | 2520 |  |  |  |  | O=C(Nc1ccccc1F)N1CCC(c2ccccc2)(c2nccn2Cc2ccccc2)CC1
2 | 2160 | > 4650 | 11 | 203 | > 23 |  | O=C(Nc1ccccc1)N1CCC(c2ccccc2)(c2nccn2Cc2ccc(F)cc2)CC1
3 | 152 | 1380 |  |  |  |  | COc1cccc(NC(=O)N2CCC(c3ccccc3)(c3nccn3Cc3ccccc3)CC2)c1
4 | > 4650 | > 465 |  | > 465 |  |  | O=C(Nc1ccccc1)N1CCC(c2ccccc2)(c2ncc[nH]2)CC1
5 | 116 | 428 |  |  |  |  | O=C(Nc1ccccc1)N1CCC(c2ccccc2)(c2nccn2Cc2ccccc2F)CC1
6 | > 4650 | > 4650 |  |  |  |  | O=C(Nc1cccc(F)c1)N1CCC(c2ccccc2)(c2nccn2Cc2ccccc2)CC1
7 | 126 | > 465 | 1.6 | 81 | > 5.7 | 1480 | O=C(Nc1ccccc1)N1CCC(c2ccccc2)(c2nccn2Cc2ccccc2)CC1
8 | > 4650 | > 4650 | > 44 | 106 | > 44 |  | NS(=O)(=O)N1CCC(c2ccccc2)(c2nccn2Cc2ccccc2)CC1
9 | > 465 | 497 |  |  |  |  | CC(c1ccccc1)n1ccnc1C1(c2ccccc2)CCN(C(=O)Nc2ccccc2)CC1 (configuration not stated)
10 | 505 | > 4650 | 28 | 18 | > 258 | 14 | c1ccc(Cn2ccnc2C2(c3ccccc3)CCN(c3ncccn3)CC2)cc1
11 | 2530 | > 4650 | 32 | 79 | > 58 | 98 | c1ccc(Cn2ccnc2C2(c3ccccc3)CCN(c3nccs3)CC2)cc1
12 | 2010 | > 4650 | 44 | 46 | > 101 |  | CS(=O)(=O)N1CCC(c2ccccc2)(c2nccn2Cc2ccccc2)CC1
13 |  | > 465 |  | 44 | > 10 |  | COc1ccc(NC(=O)N2CCC(c3ccccc3)(c3nccn3Cc3ccccc3)CC2)cc1
14 | 148 | 1210 | 1.5 | 97 | 12 |  | O=C(Nc1ccc(F)cc1)N1CCC(c2ccccc2)(c2nccn2Cc2ccccc2)CC1
15 | 40 | 235 | 0.29 | 138 | 1.7 |  | Cn1c(N2CCC(c3ccccc3)(c3nccn3Cc3ccccc3)CC2)nc2ccccc21
16 | 1190 | > 4650 | 0.32 | 3700 | > 1.2 |  | O=C(Nc1ccccc1)N1CCC(c2ccccc2)(c2nccn2C(=O)c2ccccc2)CC1
17 | 242 | > 4650 |  |  |  |  | CCNC(=O)N1CCC(c2ccccc2)(c2nccn2Cc2ccccc2)CC1
18 | 2060 | 3250 | 9 | 217 | 15 |  | COc1cccc(Cn2ccnc2C2(c3ccccc3)CCN(C(=O)Nc3ccccc3)CC2)c1
19 | 782 | > 4650 |  |  |  |  | COc1ccccc1NC(=O)N1CCC(c2ccccc2)(c2nccn2Cc2ccccc2)CC1
20 | 858 | > 4650 | 5.3 | 161 | > 29 |  | CN1CCN(C(=O)N2CCC(c3ccccc3)(c3nccn3Cc3ccccc3)CC2)CC1
21 | 397 | > 4650 |  |  |  |  | CN(C(=O)N1CCC(c2ccccc2)(c2nccn2Cc2ccccc2)CC1)c1ccccc1
22 |  | 980 |  | 3.2 |  | 832 | O=S(=O)(Nc1ccccc1)N1CCC(c2ccccc2)(c2nccn2Cc2ccccc2)CC1

Row | SMILES | Ki [1] [nM] | Ki (Mu-type opioid receptor) [nM] | Ratio Ki [2] | Ki [3] [nM] | Ratio Ki [4] | EC50 [5] [nM]
23 | NC(=O)N1CCC(c2ccccc2)(c2nccn2Cc2ccccc2)CC1 | 334 | > 4650 | 3.4 | 99 | > 51 | 
24 | c1ccc(Cn2ccnc2C2(c3ccccc3)CCN(c3nc4ccccc4s3)CC2)cc1 |  | > 4650 |  | 73 | > 63 | 26
25 | O=C(Nc1ccccc1)N1CCC(c2ccccc2)(c2nccn2Cc2cccc(F)c2)CC1 | 1880 | > 4650 | 15 | 128 | > 36 | 
26 | O=C(Nc1ccccc1)N1CCC(c2ccccc2)(c2nccn2Cc2ccccn2)CC1 | 46 | 1420 | 0.015 | 3070 | 0.46 | 
